Reference: ChEMBL document CHEMBL2021842, “COMPARE analysis of the toxicity of an iminoquinone derivative of the imidazo[5,4-f]benzimidazoles with NAD(P)H:quinone oxidoreductase 1 (NQO1) activity and computational docking of quinones as NQO1 substrates” (Bioorg Med Chem, 2012)

How the values were obtained:
MCF7 = test: Growth inhibition of human MCF7 cells assessed as cell growth at 10 uM relative to untreated control; format: functional; conditions: read-out: Activity
Procedure, shortened: (§1)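 First stage of the NCI DTP 60 human tumour cell-line screen. Cells were exposed to a single dose of 10 µM. Output is reported as growth % relative to control.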

SNB-19 = test: Growth inhibition of human SNB19 cells assessed as cell growth at 10 uM relative to untreated control; format: functional; conditions: read-out: Activity
Procedure, shortened: (§2)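 This is the first stage of the NCI DTP 60-human-tumour-cell-line screen, covering nine tissue types. Cells receive a single dose of the test compound, and the output is reported as mean growth %.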

A549 = test: Growth inhibition of human A549 cells assessed as cell growth at 10 uM relative to untreated control; format: functional; conditions: read-out: Activity
Procedure, shortened: (§3)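 NCI DTP 60-cell-line screen, first stage: a single 10 µM dose of compound given to the human tumour panel. Result reported as percent growth relative to control, on a mean growth graph.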

DU-145 [1] = test: Growth inhibition of human DU145 cells assessed as cell growth at 10 uM relative to untreated control; format: functional; conditions: read-out: Activity; procedure, shortened: as §3
NCI-H23 = test: Growth inhibition of human NCI-H23 cells assessed as cell growth at 10 uM relative to untreated control; format: functional; conditions: read-out: Activity; procedure, shortened: as §1
CAKI-1 = test: Growth inhibition of human Caki1 cells assessed as cell growth at 10 uM relative to untreated control; format: functional; conditions: read-out: Activity; procedure, shortened: as §3
HL-60(TB) = test: Growth inhibition of human HL-60(TB) cells assessed as cell growth at 10 uM relative to untreated control; format: functional; conditions: read-out: Activity
Procedure, shortened: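 NCI DTP NCI-60 screen, first stage: a single dose applied to 60 human tumour cell lines from nine tissue types. Output is reported as growth %.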

HCT-15 = test: Growth inhibition of human HCT15 cells assessed as cell growth at 10 uM relative to untreated control; format: functional; conditions: read-out: Activity; procedure, shortened: as §3
RXF 393 = test: Growth inhibition of human RXF393 cells assessed as cell growth at 10 uM relative to untreated control; format: functional; conditions: read-out: Activity; procedure, shortened: as §1
SK-MEL-5 = test: Growth inhibition of human SK-MEL-5 cells assessed as cell growth at 10 uM relative to untreated control; format: functional; conditions: read-out: Activity; procedure, shortened: as §1
SF-539 = test: Growth inhibition of human SF539 cells assessed as cell growth at 10 uM relative to untreated control; format: functional; conditions: read-out: Activity; procedure, shortened: as §1
NCI/ADR-RES = test: Growth inhibition of human NCI/ADR-RES cells assessed as cell growth at 10 uM relative to untreated control; format: functional; conditions: read-out: Activity; procedure, shortened: as §1
MDA-MB-468 = test: Growth inhibition of human MDA-MB-468 cells assessed as cell growth at 10 uM relative to untreated control; format: functional; conditions: read-out: Activity; procedure, shortened: as §1
OVCAR-3 = test: Growth inhibition of human OVCAR3 cells assessed as cell growth at 10 uM relative to untreated control; format: functional; conditions: read-out: Activity; procedure, shortened: as §1
SF-295 = test: Growth inhibition of human SF295 cells assessed as cell growth at 10 uM relative to untreated control; format: functional; conditions: read-out: Activity; procedure, shortened: as §1
SF-268 = test: Growth inhibition of human SF268 cells assessed as cell growth at 10 uM relative to untreated control; format: functional; conditions: read-out: Activity; procedure, shortened: as §1
[2] = Cytotoxicity against human GM00637 cells assessed as reduction in mean cell viability after 72 hrs by MTT assay; format: cell-based; conditions: GM00637, 72 h
Procedure, shortened: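 SV40-transformed normal skin fibroblasts (GM00637) in MEM Eagle–Earle BSS with 15% heat-inactivated FBS, 2 mM L-glutamine, 2× amino acids and vitamins. Seeded at 10,000 cells/well and left 24 h to adhere. Ethanol-delivered compound (1% final) for 72 h at 37 °C, 5% CO₂. MTT formazan in DMSO read at 550/690 nm. Viability relative to vehicle; IC₅₀ by nonlinear regression.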

M14 = test: Growth inhibition of human M14 cells assessed as cell growth at 10 uM relative to untreated control; format: functional; conditions: read-out: Activity; procedure, shortened: as §3
NCI-H460 = test: Growth inhibition of human NCI-H460 cells assessed as cell growth at 10 uM relative to untreated control; format: functional; conditions: read-out: Activity; procedure, shortened: as §1
NCI-H226 = test: Growth inhibition of human NCI-H226 cells assessed as cell growth at 10 uM relative to untreated control; format: functional; conditions: read-out: Activity; procedure, shortened: as §1
UACC-62 = test: Growth inhibition of human UACC62 cells assessed as cell growth at 10 uM relative to untreated control; format: functional; conditions: read-out: Activity; procedure, shortened: as §2
CCRF-CEM = test: Growth inhibition of human CCRF-CEM cells assessed as cell growth at 10 uM relative to untreated control; format: functional; conditions: read-out: Activity; procedure, shortened: as §3
HeLa = test: Cytotoxicity against human HeLa cells assessed as reduction in mean cell viability after 72 hrs by MTT assay; format: functional, cell-based
Procedure, shortened: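 HeLa-CCL-2 cells in DMEM with 10% heat-inactivated FBS, 2 mM L-glutamine and nonessential amino acids. Plated at 1000 cells/well with 24 h adherence. Treated in ethanol (1% final) for 72 h at 37 °C under 5% CO₂, with ethanol controls. Absorbance of DMSO-dissolved formazan at 550 nm, 690 nm reference. IC₅₀ by nonlinear regression of percent viability.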

[3] = Growth inhibition of human […] cells assessed as cell growth at 10 uM relative to untreated control; format: functional; conditions: read-out: Activity; procedure, shortened: as §1
HT-29 = test: Growth inhibition of human HT-29 cells assessed as cell growth at 10 uM relative to untreated control; format: functional; conditions: read-out: Activity; procedure, shortened: as §3
UACC-257 = test: Growth inhibition of human UACC257 cells assessed as cell growth at 10 uM relative to untreated control; format: functional; conditions: read-out: Activity; procedure, shortened: as §2
SK-OV-3 = test: Growth inhibition of human SKOV3 cells assessed as cell growth at 10 uM relative to untreated control; format: functional; conditions: read-out: Activity; procedure, shortened: as §1
SR = test: Growth inhibition of human SR cells assessed as cell growth at 10 uM relative to untreated control; format: functional; conditions: read-out: Activity; procedure, shortened: as §2
MOLT-4 = test: Growth inhibition of human MOLT4 cells assessed as cell growth at 10 uM relative to untreated control; format: functional; conditions: read-out: Activity; procedure, shortened: as §1
786-0 = test: Growth inhibition of human 786-0 cells assessed as cell growth at 10 uM relative to untreated control; format: functional; conditions: read-out: Activity; procedure, shortened: as §3
OVCAR-4 = test: Growth inhibition of human OVCAR4 cells assessed as cell growth at 10 uM relative to untreated control; format: functional; conditions: read-out: Activity; procedure, shortened: as §1
SW-620 = test: Growth inhibition of human SW620 cells assessed as cell growth at 10 uM relative to untreated control; format: functional; conditions: read-out: Activity; procedure, shortened: as §2
DU-145 [4] = test: Cytotoxicity against human DU145 cells assessed as reduction in mean cell viability after 72 hrs by MTT assay; format: functional, cell-based; conditions: DU-145, 72 h
Procedure, shortened: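 DU-145 prostate cells in RPMI-1640 with 10% heat-inactivated FBS, penicillin–streptomycin and 2 mM L-glutamine. Seeded at 2000 cells/well and left 24 h to adhere. Compound added in ethanol (1% final) for 72 h at 37 °C, 5% CO₂, with ethanol-only controls. Formazan dissolved in DMSO and read at 550 nm (690 nm reference). IC₅₀ derived by nonlinear regression of viability versus vehicle.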

MDA-MB-231 = test: Growth inhibition of human MDA-MB-231 cells assessed as cell growth at 10 uM relative to untreated control; format: functional; conditions: read-out: Activity; procedure, shortened: as §1
A498 = test: Growth inhibition of human A498 cells assessed as cell growth at 10 uM relative to untreated control; format: functional; conditions: read-out: Activity; procedure, shortened: as §3
T47D = test: Growth inhibition of human T47D cells assessed as cell growth at 10 uM relative to untreated control; format: functional; conditions: read-out: Activity; procedure, shortened: as §2

Row | SMILES | growth at 10 µM (MCF7) [%] | growth at 10 µM (SNB-19) [%] | growth at 10 µM (A549) [%] | growth at 10 µM (DU-145 [1]) [%] | growth at 10 µM (NCI-H23) [%] | growth at 10 µM (CAKI-1) [%] | growth at 10 µM (HL-60(TB)) [%] | growth at 10 µM (HCT-15) [%] | growth at 10 µM (RXF 393) [%] | growth at 10 µM (SK-MEL-5) [%] | growth at 10 µM (SF-539) [%] | growth at 10 µM (NCI/ADR-RES) [%] | growth at 10 µM (MDA-MB-468) [%] | growth at 10 µM (OVCAR-3) [%] | growth at 10 µM (SF-295) [%] | growth at 10 µM (SF-268) [%] | IC50 [2] [nM] | growth at 10 µM (M14) [%] | growth at 10 µM (NCI-H460) [%] | growth at 10 µM (NCI-H226) [%] | further results
1 | N=C1c2nc3n(c2C(=O)c2nc4n(c21)CCCC4)CCCC3 | -6.98 | 30 | -30.6 | -93.9 | -70.4 | 88.8 | 96.3 | 6.18 | 94.8 | -98 | -21.7 | 85.7 | 68.1 | 98.4 | -85.7 | 71.3 | 3630 | -95.6 | 4.62 | 57.1 | growth at 10 µM (UACC-62): -85.1%; growth at 10 µM (CCRF-CEM): 92.9%; IC50 (HeLa): 1550 nM; growth at 10 µM [3]: 82.2%; growth at 10 µM (HT-29): -13.7%; growth at 10 µM (UACC-257): -6.6%; growth at 10 µM (SK-OV-3): 95%; growth at 10 µM (SR): 69.5%; growth at 10 µM (MOLT-4): 85.4%; growth at 10 µM (786-0): 89%; growth at 10 µM (OVCAR-4): 96.2%; growth at 10 µM (SW-620): 23.7%; IC50 (DU-145 [4]): 300 nM; growth at 10 µM (MDA-MB-231): 82.6%; growth at 10 µM (A498): 52%; growth at 10 µM (T47D): 71.9%
2 | O=C1c2nc3n(c2C(=O)c2nc4n(c21)CCCC4)CCCC3 | 101 | 98.6 | 99.7 | 101 | 100 | 90.7 | 107 | 103 | 107 | 87.6 | 121 | 103 | 95.6 | 97 | 87.9 | 92.3 | > 5000 | 108 | 95 | 111 | growth at 10 µM (UACC-62): 99.8%; growth at 10 µM (CCRF-CEM): 103%; IC50 (HeLa): 1670 nM; growth at 10 µM [3]: 97.6%; growth at 10 µM (HT-29): 104%; growth at 10 µM (UACC-257): 96.9%; growth at 10 µM (SK-OV-3): 102%; growth at 10 µM (SR): 101%; growth at 10 µM (MOLT-4): 111%; growth at 10 µM (786-0): 111%; growth at 10 µM (OVCAR-4): 100%; growth at 10 µM (SW-620): 104%; IC50 (DU-145 [4]): 1990 nM; growth at 10 µM (MDA-MB-231): 96.8%; growth at 10 µM (A498): 99.9%; growth at 10 µM (T47D): 99.3%
